Shown are actives, neighbours in structure and some others; about 2% of the full set was active somewhere.
SUMO1-SIM PPI: alters human SUMO1 binding to SIM partners; P63165; SUMO1 binding to a labelled peptide, TR-FRET, 1 h; inhibition, % at 20 µM; hit rate 0.33% among 360,000; AID 602429; in the data active = inhibition above about 37%
Target sequence (P63165 whole entry, looked up): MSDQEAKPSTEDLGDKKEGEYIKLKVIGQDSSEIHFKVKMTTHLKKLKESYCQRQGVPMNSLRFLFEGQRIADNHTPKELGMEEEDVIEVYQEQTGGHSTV
CSN inh: CSN deneddylation inhibition; hit rate 0.38% among 360,000; Purified CSN, SCF-Nedd8-OG deneddylation, fluorescence polarization; inhibition, % at 12.5 µM; Q92905; AID 651999;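 active = pattern-corrected inhibition above about 35%, with an unprinted fluorescence ratio check between 0.5 and 1.5, limit read from the data, passing the limit was not always enough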;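 note: 0% = enzyme with substrate and 100% = substrate without enzyme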
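Schedule: reaction 90 min, room temperature / Assay system: HEK293T-derived human Csn5 enzyme / Input: Csn5 at 0.24 nM final / Measure: inhibition of Csn5 cleavage, % / Control set: substrate-only high control, full reaction low control / Technique: fluorescence polarization of the substrate / Buffer or medium: Tris/NaCl/DTT buffer, pH 7.5 / Reagent: SCFSkp2-Nedd8OG substrate at 10 nM final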
DNMT1 inh: inhibitors of human DNMT1; P26358; DNMT1 molecular beacon, Hinp1I cleavage, fluorescence; inhibition (reported as % activation of signal), % at 10 µM; hit rate 0.83% among 360,000; in the data active = inhibition above about 50%
LMPTP inh: blocks human LMPTP phosphatase | P24666 | recombinant LMPTP-A, OMFP fluorogenic substrate, fluorescence intensity | inhibition, % at 20 µM | hit rate 0.22% among 360,000 | AID 651560;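 active = compounds that cut the enzyme signal by at least half of the control window in the single-dose screen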;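 note: plate controls were DMSO wells with enzyme plus substrate for no effect and substrate without enzyme for full effect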
Target sequence (P24666 whole entry, looked up): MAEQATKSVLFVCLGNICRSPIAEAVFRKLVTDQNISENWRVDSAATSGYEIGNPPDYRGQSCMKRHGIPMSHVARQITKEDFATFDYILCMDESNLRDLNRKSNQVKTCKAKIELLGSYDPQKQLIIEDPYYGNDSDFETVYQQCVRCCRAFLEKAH
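Test system: LMPTP-A, protein tyrosine phosphatase of low molecular weight; Input: 0.625 nM enzyme; Incubation: 50 min dark incubation at room temperature; Signal: endpoint fluorescence intensity from OMFP dephosphorylation; Read-out basis: % inhibition versus control wells.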
STEP inh: inhibitors of human striatal-enriched phosphatase STEP; P54829; recombinant STEP, OMFP fluorogenic substrate, fluorescence; inhibition, % at 20 µM; hit rate 0.25% among 360,000; AID 588621;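 active = inhibition at 20 µM, scaled per plate between control wells, above about 37%, limit read from the data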;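 note: 0% = DMSO with enzyme and substrate and 100% = substrate only without enzyme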
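Material: STEP (striatal-enriched tyrosine phosphatase) enzyme, cell-free | Medium: 50 mM Bis-Tris pH 6.0 with 2.5 mM DTT and 0.005% Tween 20 | Read-out: Percent inhibition scaled to no-enzyme and uninhibited-enzyme controls, plate-pattern corrected | Signal: Fluorescence read at 480 nm ex / 540 nm em | Times: 20 min reaction, room temperature, in the dark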
Scp1 inh: Scp-1 (human) phosphatase inhibition; Q9GZU7; Recombinant Scp1, phosphopeptide, malachite green phosphate absorbance; inhibition, % at 20 µM; hit rate 0.88% among 340,000; AID 493091;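 active = inhibition above about 50% at 20 µM, limit read from the data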;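 note: plate controls were DMSO wells with enzyme for no effect and wells lacking enzyme for full effect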
Target sequence (Q9GZU7 76-261 limits assumed): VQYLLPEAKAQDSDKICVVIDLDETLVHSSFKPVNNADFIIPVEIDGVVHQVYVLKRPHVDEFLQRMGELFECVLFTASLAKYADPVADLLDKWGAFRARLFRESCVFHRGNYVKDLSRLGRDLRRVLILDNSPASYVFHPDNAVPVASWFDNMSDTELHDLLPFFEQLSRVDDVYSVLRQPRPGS
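Times: enzyme reaction 45 min at room temperature, colour 5 min, stabilisation 30 min. Material: SCP-1 catalytic fragment, aa 76-261. Medium: Acidic Tris acetate buffer with magnesium and detergent. Signal: colorimetric free-phosphate detection, absorbance 630 nm. Read-out basis: % inhibition of SCP-1 phosphate liberation. Reagent: Phosphorylated 17-residue peptide substrate.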
* marks the source's active call; other numbers are inactive results; · = no result shown; ! = not active in a repeat.

SMILES	SUMO1-SIM PPI	CSN inh	DNMT1 inh	LMPTP inh	STEP inh	Scp1 inh
CC(C1SC(=S)NC1=O)C1SC(=S)NC1=O (stereo not drawn)	20	38*	-6	68*	2	·
COc1ccc(CCNC(=O)CSC2=NS(=O)(=O)c3cc(F)ccc3N2)cc1OC	2	-3	-5	-1	2	·
S=C1NCN(C2CCCCC2)CN1c1ccccc1	4	6	1	2	0	-11
O=C1NC(=O)C(c2ccccc2)(c2ccc(O)cc2)N1 (stereo not drawn)	-2	-1	3	-1	2	-4
Nc1nonc1-n1nnc(C(=O)N/N=C/c2cc(Cl)ccc2O)c1CN1CCCCCC1	7	-4	50*	0	0	·
CCn1c(CNC(=O)COc2ccc(C(C)C)cc2)nnc1SCC(=O)NC1CCCCC1C (stereo not drawn)	1	70*	12	-1	-1	-15
O=c1c2ccccc2[nH]c2ccc(O)cc12	5	12	33	7	8	61*
C=CCc1cccc(C=Nc2cc(Br)ccc2O)c1O	2	1	0	-1	-2	-7
CC(C)c1nnc(NC(=O)Cc2cccs2)s1	0	2	-2	-2	0	-3
COc1ccc(Cn2c(=O)[nH]c3cc(C(=O)N4CCN(c5ccc(C(C)=O)cc5)CC4)ccc3c2=O)cc1	57*	-2	-2	1	0	-4
CCCCCCCN1C(Nc2ccccc2)=NC[C@@H]1Cc1ccccc1	-5	0	58*	3	2	3
COc1ccc2c(c1)[nH]c(=O)c1sc3ccccc3c12	-6	4	43	2	0	3
Cc1cc(N2CCCCC2)nc(-c2ccc(Br)cc2)n1	45*	-4	-4	4	0	-4
O=C(Nc1ccccn1)c1onc2c1CCCC2	-2	-3	4	1	-1	50*
COC(=O)C1=C(C)N=c2s/c(=C/c3ccoc3)c(=O)n2C1c1ccccc1 (stereo not drawn)	-6	58*	-8	1	5	-11
O=C1Nc2ccccc2Oc2cc([N+](=O)[O-])cc(Oc3ccccc3)c21	-4	36*	-3	5	-4	12
Cc1sc2nc(CSC(C)C(=O)Nc3ccc(C(N)=O)cc3)[nH]c(=O)c2c1C (stereo not drawn)	3	10	-3	-1	-4	-12
COc1cccc(N2CCN(S(=O)(=O)c3ccc(-c4cnc(C5CC5)o4)cc3)CC2)c1	7	-3	38	0	0	3
CCOc1ccc(NC(=O)CN(C)C(=O)c2cc(-c3ccco3)nc3ccccc23)cc1OCC	-5	-2	-1	2	1	-5
O=C1c2ccccc2C(=O)N1CCC#Cc1ccc2cc(CCCO)oc(=O)c2c1	0	-1	2	0	-2	0
Cc1cccnc1C1=NOC(Cc2ccccc2)C(=O)N1Cc1ccccc1F (stereo not drawn)	4	-6	-3	1	0	·
COC(=O)C(C)N1C(=O)S/C(=C\c2ccc(-c3ccc(C(=O)O)cc3C)o2)C1=O (stereo not drawn)	-3	19	19	2	8	64*
CCOc1cccc(C(=O)N/N=C/c2coc3ccccc3c2=O)c1	3	6	0	0	-1	-5
Cc1cccc(C(C(N)=O)c2ncc(C(F)(F)F)cc2Cl)c1 (stereo not drawn)	0	-8	-1	1	0	-4
COc1ccc(NC(=O)/C(=C\c2ccncc2)NC(=O)c2ccccc2)cc1	-3	50*	-1	-1	3	-6
SMILES	SUMO1-SIM PPI	CSN inh	DNMT1 inh	LMPTP inh	STEP inh	Scp1 inh
Cc1cc(/C=C\c2ccc3cc(N(C)C)ccc3[n+]2C)c(C)n1-c1ccccc1	0	80	54*	78*	15	43
O=C1C(SCCO)=C(SCCO)C(=O)c2ccccc21	35	25	81*	22	24	-6
CCN(C(=S)Nc1ccc(C(C)=O)cc1)C1CCCCC1	-1	48*	-3	-1	8	-2
O=C(O)CCNc1cc(N2CCN(C(=O)c3ccco3)CC2)c2noc3c2c1C(=O)c1ccccc1-3	50*	28	106*	11	41*	81*
CC1=C(C#N)C(=O)NC(=O)/C1=C\c1ccc(-c2cc(C)c(C)cc2[N+](=O)[O-])o1	18	2	13	3	5	78*
NC(=S)n1[nH]c(-c2ccc([N+](=O)[O-])cc2)c(N=Nc2cccc([N+](=O)[O-])c2)c1=O	88*	8	-2	58*	22	74*
Cc1c(/C=N/Nc2ccc([N+](=O)[O-])cn2)c2ccccc2n1Cc1ccccc1	-15	4	51*	8	4	-11
O=C(O)Cn1nnc(-c2ccccc2)c1COc1ccccc1	6	-4	1	-1	4	·
CSC(=S)NCc1cccnc1	0	3	7	-1	-1	-6
C#CCOCCOCCOCCNc1nc(N2CCN(C(=O)CCCCCCCCCCNC(=O)Cn3cc(CCCCCN)nn3)CC2)nc(N2CCN(C(=O)CCCCCCCCCCNC(=O)Cn3cc(CCCCCN)nn3)CC2)n1	-104	60*	-133	-6	2	22
COc1ccc(NC(=S)N(CCCN2CCN(C)CC2)Cc2cccs2)cc1	-3	1	2	-7	-3	-5
CCCc1nc2ccccc2c(=O)n1CC(=O)c1ccc(F)cc1	-1	1	-3	-1	0	-1
Cc1ccc(-c2nc(Nc3cccc(C)c3)sc2CC(=O)O)cc1	12	19	-33	0	-2	4
CCCCN(C(=O)CC1OC(=O)c2ccccc21)c1c(N)n(CCCC)c(=O)[nH]c1=O (stereo not drawn)	3	-3	-1	-1	-2	4
CC(C)Oc1ccc(C(=O)Nc2ccc(N3CCCC3)cc2)cc1	-34	-1	53*	5	-4	3
CCn1c(=O)c2cc(C(=O)Nc3ccc(OC)cc3OC)sc2c2ccccc21	8	9	49	3	1	-6

Screens deposited in PubChem BioAssay by Sanford-Burnham Center for Chemical Genomics.
